Measurements reported in paper PMC5812400 (ESMO Open, 2018).
Several values for one entry are separate records, joined by “and”; a condition that tells them apart may be missing. Equal entries are not always repeated.

Legend:
[1] = test system: adult patients with advanced non-haematological malignancies; test: DLT and MTD/RP2D determination, phase I dose escalation of milled TAK-228; format: in vivo, human; settings: for Maximum tolerated dose (MTD) / Recommended phase II dose (RP2D): milled
Method in brief: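 Open-label dose escalation at four US sites with milled oral capsules, fasted, in 28-day cycles. Arms: QD days 1–28 (start 4 mg); QD days 2–4, 9–11, 16–18, 23–25 (start 6 mg) with IV taxane 80 mg/m2 on days 1, 8 and 15, ~24 h before dosing; QW days 1, 8, 15, 22 (start 20 mg). DLT: drug-related AE preventing further escalation. MTD: dose giving ≤1 DLT in cycle 1. DLT-evaluable: ≥75% of planned cycle 1 doses, or stopped earlier for a drug-related AE.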

[2] = Plasma PK of milled TAK-228 in TAK-228+P and TAK-228 QW arms, LC-MS/MS; format: in vivo, human; settings: for Cmax / Tmax / AUC(0-t) / AUC(0-inf) / Vd/F / half-life: human, plasma, oral
Method in brief: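 Milled capsules given fasted. Combination arm sampled on cycle 1 day 2, the first dosing day, ~24 h after IV taxane 80 mg/m2; QW arm sampled on cycle 1 day 1. LC-MS/MS validated over 1–1000 ng/mL. PK parameters summarised descriptively (geometric/arithmetic means, medians, CV).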

[3] = test system: patients with haematological malignancies or advanced solid tumours; settings: unmilled TAK-228, haematological malignancies; ref 7 11; cited from earlier work
[4] = Plasma PK of TAK-228 4 mg in single-agent QD PK run-in; format: in vivo, human; settings: for AUC(0-inf) / Cmax: geometric mean (%CV)
Method in brief: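 Run-in ≤14 days before cycle 1. Three visits ≥48 h apart, each a 4 mg oral dose: unmilled fasted, milled after high-fat breakfast, milled fasted. No proton pump inhibitor within 5 days or H2 antagonist within 24 h. LC-MS/MS validated over 1–1000 ng/mL. ANOVA on log Cmax and AUC (treatment fixed, patient random); geometric mean ratios with 90% CI.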

[5] = human, plasma, oral, 4 mg, 4 mg milled, fed (high-fat breakfast)

CC(C)n1nc(-c2ccc3oc(N)nc3c2)c2c(N)ncnc21 [TAK-228, Sapanisertib]
Patients with DLT ([1]; QD 3 mg, 10 patients, grade 3 thrombocytopaenia): one patient experienced a DLT | DLT-evaluable patients with at least one DLT ([1]; QD 4 mg): 3/6 | Patients with DLT ([1]; QW 20 mg): none of the six patients | Patients with DLT ([1]; QW 30 mg, cohort expanded to 12 patients, grade 3 adverse drug reaction): 1 patient | Patients with DLT ([1]; QW 30 mg, initial six DLT-evaluable patients): none experiencing DLTs | Maximum tolerated dose (MTD) ([1]; QD 3 days/week in combination with paclitaxel 80 mg/m^2): 6 mg | Recommended phase II dose (RP2D) ([1]; in combination with paclitaxel 80 mg/m^2): 4 mg | Maximum tolerated dose (MTD) ([1]; single-agent QD): 3 mg | Recommended phase II dose (RP2D) ([1]; single-agent QD): 3 mg | Maximum tolerated dose (MTD) ([1]; single-agent QW): 30 mg | Recommended phase II dose (RP2D) ([1]; single-agent QW): 30 mg | CL/F, geometric mean (CV) ([2]; QW 20 mg (n=7)): 15.1 (46) L/hour | CL/F, geometric mean (CV) ([2]; QW 30 mg (n=13)): 18.3 (63) L/hour | Effect of paclitaxel administered 24 hours before TAK-228 on TAK-228 PK ([2]; combination arm vs QD arm (4 mg, milled, fasted)): no clinically meaningful effects | Cmax ([2]; 4 mg): 28.5 ng/mL | Tmax ([2]; 4 mg): 2.2 h | AUC(0-t) ([2]; 6 mg): 244 ng·h/mL | AUC(0-inf) ([2]; 20 mg): 1330 ng·h/mL | AUC(0-t) ([2]; 20 mg): 1240 ng·h/mL | Cmax ([2]; 20 mg): 209 ng/mL | Vd/F ([2]; 20 mg): 125 L | half-life ([2]; 20 mg): 6.1 h | AUC(0-inf) ([2]; 30 mg): 1640 ng·h/mL | AUC(0-t) ([2]; 30 mg): 1530 ng·h/mL | Cmax ([2]; 30 mg): 235 ng/mL | Tmax ([2]; 30 mg): 1 h | Vd/F ([2]; 30 mg): 155 L | half-life ([2]; 30 mg): 6 h | Incidence of grade ≥3 drug-related AEs [3]: 31% | AUC(0-inf) ([4]; human, plasma, oral, 4 mg, 4 mg milled, fasted): 369 ng·h/mL | AUC(0-inf) [4, 5]: 383 ng·h/mL | Cmax [4, 5]: 21.6 ng/mL | Cmax ([4]; human, plasma, oral, 4 mg, 4 mg unmilled, fasted): 34 ng/mL | Tmax ([4]; human, plasma, oral, 4 mg, Tmax, median (range), 4 mg milled, fed (high-fat breakfast)): 6 h | Reduction in geometric mean Cmax, fed versus fasted ([4]; milled 4 mg, high-fat breakfast vs empty stomach): ~ 40% and 40%
